Results as given in ChEMBL document CHEMBL3414463, “Discovery of potent and selective 8-fluorotriazolopyridine c-Met inhibitors” (J Med Chem, 2015).

Experiments:
Liver microsome [1] = experiment: Drug level in rat liver microsomes treated with 5-(8-Fluoro-3-(1-(3-(2-methoxyethoxy)quinolin-6-yl)ethyl)-[1,2,4]triazolo[4,3-a]pyridin-6-yl)-3-methylisoxazole assessed as compound formation in presence of NADPH by LC-MS/MS method; type: ADME
Method in brief: (§1)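 Compound incubated with NADPH in mouse, rat, dog, monkey or human liver microsomes. Metabolites were identified by accurate mass spectrometry and MS/MS, and selected ion chromatograms were used to build metabolite profiles.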

[2] = Drug level in mouse liver microsomes treated with 5-(8-Fluoro-3-(1-(3-(2-methoxyethoxy)quinolin-6-yl)ethyl)-[1,2,4]triazolo[4,3-a]pyridin-6-yl)-3-methylisoxazole assessed as compound formation in presence of NADPH by LC-MS/MS method; type: ADME; method in brief: as §1
Liver microsome [3] = experiment: Drug level in human liver microsomes treated with 5-(8-Fluoro-3-(1-(3-(2-methoxyethoxy)quinolin-6-yl)ethyl)-[1,2,4]triazolo[4,3-a]pyridin-6-yl)-3-methylisoxazole assessed as compound formation in presence of NADPH by LC-MS/MS method; type: ADME; method in brief: as §1
Liver microsome [4] = experiment: Drug level in dog liver microsomes treated with 5-(8-Fluoro-3-(1-(3-(2-methoxyethoxy)quinolin-6-yl)ethyl)-[1,2,4]triazolo[4,3-a]pyridin-6-yl)-3-methylisoxazole assessed as compound formation in presence of NADPH by LC-MS/MS method; type: ADME, Canis lupus familiaris; method in brief: as §1
[5] = Drug level in monkey liver microsomes treated with 5-(8-Fluoro-3-(1-(3-(2-methoxyethoxy)quinolin-6-yl)ethyl)-[1,2,4]triazolo[4,3-a]pyridin-6-yl)-3-methylisoxazole assessed as compound formation in presence of NADPH by LC-MS/MS method; type: ADME, Macaca mulatta; conditions: rhesus monkey; method in brief: as §1
Liver microsome [6] = experiment: Drug level in dog liver microsomes treated with 5-(8-Fluoro-3-(1-(3-methoxyquinolin-6-yl)ethyl)[1,2,4]-triazolo[4,3-a]pyridin-6-yl)-3-methylisoxazole assessed as compound formation in presence of NADPH by LC-MS/MS method; type: ADME, Canis lupus familiaris; method in brief: as §1
[7] = Drug level in mouse liver microsomes treated with 5-(8-Fluoro-3-(1-(3-methoxyquinolin-6-yl)ethyl)[1,2,4]-triazolo[4,3-a]pyridin-6-yl)-3-methylisoxazole assessed as compound formation in presence of NADPH by LC-MS/MS method; type: ADME; method in brief: as §1
Liver microsome [8] = experiment: Drug level in rat liver microsomes treated with 5-(8-Fluoro-3-(1-(3-methoxyquinolin-6-yl)ethyl)[1,2,4]-triazolo[4,3-a]pyridin-6-yl)-3-methylisoxazole assessed as compound formation in presence of NADPH by LC-MS/MS method; type: ADME; method in brief: as §1
Cytochrome P450 3A4 = Cytochrome P450 3A4 (Homo sapiens, UniProt P08684); experiment: Inhibition of CYP3A4 (unknown origin); type: ADME
Sequence of Cytochrome P450 3A4 (P08684 whole entry, the tested form may be a part): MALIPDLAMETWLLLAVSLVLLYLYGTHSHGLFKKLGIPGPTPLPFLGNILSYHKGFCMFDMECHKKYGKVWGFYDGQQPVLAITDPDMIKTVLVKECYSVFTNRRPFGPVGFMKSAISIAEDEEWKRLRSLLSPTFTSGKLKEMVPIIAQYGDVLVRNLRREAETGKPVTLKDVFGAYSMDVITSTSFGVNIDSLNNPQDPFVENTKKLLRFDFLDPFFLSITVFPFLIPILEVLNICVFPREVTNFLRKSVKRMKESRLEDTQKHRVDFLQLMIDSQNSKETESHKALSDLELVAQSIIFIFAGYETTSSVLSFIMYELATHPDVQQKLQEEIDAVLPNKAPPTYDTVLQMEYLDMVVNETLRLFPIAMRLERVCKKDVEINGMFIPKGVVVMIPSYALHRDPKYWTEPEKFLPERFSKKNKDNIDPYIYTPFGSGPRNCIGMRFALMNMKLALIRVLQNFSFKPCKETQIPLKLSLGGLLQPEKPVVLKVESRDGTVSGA

[9] = target: T1, Hepatocyte growth factor receptor (Homo sapiens, UniProt P08581); experiment: Inhibition of recombinant c-Met kinase domain (unknown origin) incubated for 30 mins using gastrin peptide substrate by HTRF assay
T1 sequence (P08581 whole entry, the tested form may be a part): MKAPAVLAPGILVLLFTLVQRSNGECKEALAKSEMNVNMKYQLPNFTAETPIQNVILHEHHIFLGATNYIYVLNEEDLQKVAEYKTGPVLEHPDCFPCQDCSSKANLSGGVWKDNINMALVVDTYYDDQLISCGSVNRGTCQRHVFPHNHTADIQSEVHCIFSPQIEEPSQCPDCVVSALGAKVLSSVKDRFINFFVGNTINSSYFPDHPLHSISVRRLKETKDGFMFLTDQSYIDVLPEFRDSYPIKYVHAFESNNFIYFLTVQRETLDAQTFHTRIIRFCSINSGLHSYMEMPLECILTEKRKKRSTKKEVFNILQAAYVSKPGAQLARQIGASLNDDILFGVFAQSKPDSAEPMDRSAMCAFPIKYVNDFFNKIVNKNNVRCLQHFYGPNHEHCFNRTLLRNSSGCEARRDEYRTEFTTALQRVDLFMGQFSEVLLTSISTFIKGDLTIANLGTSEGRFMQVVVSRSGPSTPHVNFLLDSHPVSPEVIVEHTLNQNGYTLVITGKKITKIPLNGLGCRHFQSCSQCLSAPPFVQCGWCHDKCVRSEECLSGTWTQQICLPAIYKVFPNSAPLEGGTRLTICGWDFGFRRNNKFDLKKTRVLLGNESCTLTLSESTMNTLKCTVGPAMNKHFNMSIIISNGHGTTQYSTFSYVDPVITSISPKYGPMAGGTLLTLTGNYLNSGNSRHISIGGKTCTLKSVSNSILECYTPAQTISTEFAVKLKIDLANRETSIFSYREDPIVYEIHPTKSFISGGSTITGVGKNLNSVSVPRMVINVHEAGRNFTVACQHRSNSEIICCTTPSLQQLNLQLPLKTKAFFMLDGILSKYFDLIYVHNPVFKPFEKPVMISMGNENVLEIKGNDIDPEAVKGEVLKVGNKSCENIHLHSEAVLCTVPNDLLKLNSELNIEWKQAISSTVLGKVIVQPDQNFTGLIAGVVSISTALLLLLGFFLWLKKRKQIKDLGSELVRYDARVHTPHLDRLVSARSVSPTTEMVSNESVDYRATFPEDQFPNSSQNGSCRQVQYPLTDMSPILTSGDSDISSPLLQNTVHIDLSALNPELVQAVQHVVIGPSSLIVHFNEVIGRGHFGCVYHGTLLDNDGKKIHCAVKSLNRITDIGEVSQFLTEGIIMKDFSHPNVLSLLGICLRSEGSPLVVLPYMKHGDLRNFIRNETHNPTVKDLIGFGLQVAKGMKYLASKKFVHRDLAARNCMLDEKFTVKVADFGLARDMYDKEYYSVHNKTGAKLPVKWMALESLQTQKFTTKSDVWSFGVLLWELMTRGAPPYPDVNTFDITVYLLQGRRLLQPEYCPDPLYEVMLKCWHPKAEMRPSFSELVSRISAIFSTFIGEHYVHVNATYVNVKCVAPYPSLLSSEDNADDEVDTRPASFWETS

[10] = target: T1, Hepatocyte growth factor receptor; experiment: Inhibition of HGF-stimulated c-Met autophosphorylation in serum starved human PC3 cells pre-incubated for 1 hr followed by human recombinant HGF stimulation for 10 mins by quantitative electrochemiluminescence immunoassay; type: cell-based, PC-3
Method in brief: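 Serum-starved PC-3 cells (plated in high-glucose DMEM/10% FBS, then 16 h in low-glucose DMEM with 0.1% BSA) were treated with a 10-point inhibitor dilution for 1 h at 37 °C. Cells were then stimulated with 200 ng/mL recombinant human HGF for 10 min and lysed. Phospho-c-Met was captured with biotinylated anti-c-Met and 4G10 by electrochemiluminescence. IC50, n ≥ 2.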

Cytochrome P450 2D6 = Cytochrome P450 2D6 (Homo sapiens, UniProt P10635); experiment: Inhibition of CYP2D6 (unknown origin); type: ADME
Sequence of Cytochrome P450 2D6 (P10635 whole entry): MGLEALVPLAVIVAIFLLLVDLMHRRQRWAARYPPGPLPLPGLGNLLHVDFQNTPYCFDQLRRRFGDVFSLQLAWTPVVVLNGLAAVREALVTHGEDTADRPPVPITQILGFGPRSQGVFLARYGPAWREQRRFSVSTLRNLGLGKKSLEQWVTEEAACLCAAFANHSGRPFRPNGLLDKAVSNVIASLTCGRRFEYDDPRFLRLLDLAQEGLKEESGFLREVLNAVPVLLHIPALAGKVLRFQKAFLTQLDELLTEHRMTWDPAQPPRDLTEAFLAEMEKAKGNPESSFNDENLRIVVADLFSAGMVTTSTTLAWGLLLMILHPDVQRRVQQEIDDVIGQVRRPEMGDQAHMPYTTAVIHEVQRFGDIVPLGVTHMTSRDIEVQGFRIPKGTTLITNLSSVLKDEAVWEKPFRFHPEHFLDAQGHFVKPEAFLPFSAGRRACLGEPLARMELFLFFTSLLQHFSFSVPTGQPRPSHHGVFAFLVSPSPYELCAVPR

Liver microsome [11] = experiment: Stability in human liver microsomes assessed as compound turnover rate; type: ADME
Liver microsome [12] = experiment: Stability in rat liver microsomes assessed as compound turnover rate; type: ADME
[13] = AUC (0 to infinity) in Sprague-Dawley rat at 2 mg/kg, po; type: ADME, organism-based; parameters: time infinity, dose 2 mg/kg, route oral; conditions: plasma
Method in brief: (§2)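 Male Sprague-Dawley rats given 2.0 mg/kg orally in 2% (w/v) hydroxypropylmethylcellulose, 1% (w/v) Tween 80 in water, pH 2.2 (adjusted with HCl or MSA). Some inhibitors instead used 10% (v/v) dimethylacetamide in the same vehicle.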

[14] = Drug level in monkey liver microsomes treated with 5-(8-Fluoro-3-(1-(3-methoxyquinolin-6-yl)ethyl)[1,2,4]-triazolo[4,3-a]pyridin-6-yl)-3-methylisoxazole assessed as compound formation in presence of NADPH by LC-MS/MS method; type: ADME, Macaca mulatta; conditions: rhesus monkey; method in brief: as §1
Liver microsome [15] = experiment: Drug level in human liver microsomes treated with 5-(8-Fluoro-3-(1-(3-methoxyquinolin-6-yl)ethyl)[1,2,4]-triazolo[4,3-a]pyridin-6-yl)-3-methylisoxazole assessed as compound formation in presence of NADPH by LC-MS/MS method; type: ADME; method in brief: as §1
[16] = AUC (0 to infinity) in Sprague-Dawley rat at 0.25 mg/kg, iv; type: ADME, organism-based, Plasma; parameters: dose 0.25 mg/kg, route intravenous, time infinity; conditions: Sprague-Dawley, plasma
[17] = Oral bioavailability in Sprague-Dawley rat at 2 mg/kg; type: ADME, organism-based; conditions: in vivo; method in brief: as §2
[18] = Clearance in Sprague-Dawley rat at 0.25 mg/kg, iv; type: ADME, organism-based; parameters: dose 0.25 mg/kg, route intravenous; conditions: Sprague-Dawley, in vivo
[19] = Half life in Sprague-Dawley rat at 0.25 mg/kg, iv; type: ADME, organism-based; parameters: dose 0.25 mg/kg, route intravenous; conditions: in vivo
[20] = Volume of distribution at steady state in Sprague-Dawley rat at 0.25 mg/kg, iv; type: ADME, organism-based; parameters: dose 0.25 mg/kg, route intravenous; conditions: in vivo, read-out: Vdss
Method in brief: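 Male Sprague-Dawley rats were given a single IV dose of 0.25 mg/kg. The vehicle was DMSO, or for some compounds 20% (w/v) hydroxypropyl β-cyclodextrin in water adjusted to pH 3.5 with MSA. NC marks cases where the terminal disposition rate constant could not be characterized for lack of slope.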

Liver microsome [21] = experiment: Drug metabolism in dog liver microsomes assessed as formation of (S)-2-(8-fluoro-6-(3-methylisoxazol-5-yl)-[1,2,4]triazolo[4,3-a]pyridin-3-yl)-2-(3-methoxyquinolin-6-yl)ethanol in presence of NADPH by LC-MS/MS method; type: ADME, Canis lupus familiaris; method in brief: as §1
[22] = Drug metabolism in monkey liver microsomes assessed as formation of (S)-2-(8-fluoro-6-(3-methylisoxazol-5-yl)-[1,2,4]triazolo[4,3-a]pyridin-3-yl)-2-(3-methoxyquinolin-6-yl)ethanol in presence of NADPH by LC-MS/MS method; type: ADME, Macaca mulatta; conditions: rhesus monkey; method in brief: as §1
Liver microsome [23] = experiment: Drug metabolism in dog liver microsomes assessed as formation of (S)-6-(1-(8-fluoro-6-(3-methylisoxazol-5-yl)-[1,2,4]triazolo[4,3-a]pyridin-3-yl)ethyl)quinolin-3-ol in presence of NADPH by LC-MS/MS method; type: ADME, Canis lupus familiaris; method in brief: as §1
[24] = Drug metabolism in mouse liver microsomes assessed as formation of (S)-6-(1-(8-fluoro-6-(3-methylisoxazol-5-yl)-[1,2,4]triazolo[4,3-a]pyridin-3-yl)ethyl)quinolin-3-ol in presence of NADPH by LC-MS/MS method; type: ADME; method in brief: as §1
Liver microsome [25] = experiment: Drug metabolism in dog liver microsomes assessed as metabolite M3 in presence of NADPH by LC-MS/MS method; type: ADME, Canis lupus familiaris; method in brief: as §1
[26] = Drug metabolism in mouse liver microsomes assessed as formation of (S)-(5-(8-fluoro-3-(1-(3-methoxyquinolin-6-yl)ethyl)-[1,2,4]triazolo[4,3-a]pyridin-6-yl)isoxazol-3-yl)methanol in presence of NADPH by LC-MS/MS method; type: ADME; method in brief: as §1
[27] = Drug metabolism in mouse liver microsomes assessed as formation of (S)-2-(8-fluoro-6-(3-methylisoxazol-5-yl)-[1,2,4]triazolo[4,3-a]pyridin-3-yl)-2-(3-methoxyquinolin-6-yl)ethanol formation in presence of NADPH by LC-MS/MS method; type: ADME; method in brief: as §1
Liver microsome [28] = experiment: Drug metabolism in rat liver microsomes assessed as formation of (S)-6-(1-(8-fluoro-6-(3-methylisoxazol-5-yl)-[1,2,4]triazolo[4,3-a]pyridin-3-yl)ethyl)quinolin-3-ol in presence of NADPH by LC-MS/MS method; type: ADME; method in brief: as §1
[29] = Drug metabolism in mouse liver microsomes assessed as metabolite M3 formation in presence of NADPH by LC-MS/MS method; type: ADME; method in brief: as §1
Liver microsome [30] = experiment: Drug metabolism in rat liver microsomes assessed as metabolite M3 formation in presence of NADPH by LC-MS/MS method; type: ADME; method in brief: as §1
Liver microsome [31] = experiment: Drug metabolism in rat liver microsomes assessed as formation of (S)-2-(8-fluoro-6-(3-methylisoxazol-5-yl)-[1,2,4]triazolo[4,3-a]pyridin-3-yl)-2-(3-methoxyquinolin-6-yl)ethanol in presence of NADPH by LC-MS/MS method; type: ADME; method in brief: as §1
Liver microsome [32] = experiment: Drug metabolism in rat liver microsomes assessed as formation of (S)-(5-(8-fluoro-3-(1-(3-methoxyquinolin-6-yl)ethyl)-[1,2,4]triazolo[4,3-a]pyridin-6-yl)isoxazol-3-yl)methanol in presence of NADPH by LC-MS/MS method; type: ADME; method in brief: as §1
Liver microsome [33] = experiment: Drug metabolism in human liver microsomes assessed as formation of (S)-2-(8-fluoro-6-(3-methylisoxazol-5-yl)-[1,2,4]triazolo[4,3-a]pyridin-3-yl)-2-(3-methoxyquinolin-6-yl)ethanol in presence of NADPH by LC-MS/MS method; type: ADME; method in brief: as §1
Liver microsome [34] = experiment: Drug metabolism in dog liver microsomes assessed as formation of (S)-(5-(8-fluoro-3-(1-(3-methoxyquinolin-6-yl)ethyl)-[1,2,4]triazolo[4,3-a]pyridin-6-yl)isoxazol-3-yl)methanol in presence of NADPH by LC-MS/MS method; type: ADME, Canis lupus familiaris; method in brief: as §1
Liver microsome [35] = experiment: Unbound clearance rat liver microsomes at 1 uM in presence of NADPH by LC-MS/MS method; type: ADME
Method in brief: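 Aliquots were taken at 0, 10, 20, 30 and 40 min, quenched with an equal volume of acetonitrile, centrifuged and analysed by LC/MS/MS.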

SMILES: Cc1cc(-c2cc(F)c3nnc([C@@H](C)c4ccc5ncc(OCCO)cc5c4)n3c2)on1
- Drug metabolism (Liver microsome [1]): metabolite_detected
- Drug metabolism [2]: metabolite_detected
- Drug metabolism (Liver microsome [3]): metabolite_detected
- Drug metabolism (Liver microsome [4]): metabolite_detected
- Drug metabolism [5]: metabolite_detected

SMILES: COc1cnc2ccc([C@H](C)c3nnc4c(F)cc(-c5cc(CO)no5)cn34)cc2c1
- Drug metabolism (Liver microsome [6]): metabolite_detected
- Drug metabolism [7]: metabolite_detected
- Drug metabolism (Liver microsome [8]): metabolite_detected

SMILES: Cc1cc(-c2cc(F)c3nnc([C@@H](C)c4ccc5ncc(O)cc5c4)n3c2)on1
- Drug metabolism (Liver microsome [6]): metabolite_detected
- Drug metabolism [7]: metabolite_detected
- Drug metabolism (Liver microsome [8]): metabolite_detected

SMILES: COc1cnc2ccc(C(F)(F)c3nnc4c(F)cc(-c5cnn(C)c5)cn34)cc2c1
- inhibition (INH) (Cytochrome P450 3A4): Not Active
- IC50 [9]: 12 nM
- IC50 [10]: 13 nM
- inhibition (INH) (Cytochrome P450 2D6): Not Active
- Stability (Liver microsome [11]): Stable
- Stability (Liver microsome [12]): Stable
- AUC(0-inf) [13]: > 386 µM·h

SMILES: COc1cnc2ccc([C@H](CO)c3nnc4c(F)cc(-c5cc(C)no5)cn34)cc2c1
- Drug metabolism [14]: metabolite_detected
- Drug metabolism (Liver microsome [15]): metabolite_detected

SMILES: COc1cnc2ccc(C(F)(F)c3nnc4c(F)cc(-c5cscn5)cn34)cc2c1
- inhibition (INH) (Cytochrome P450 3A4): Not Active
- IC50 [9]: 2 nM
- AUC(0-inf) [16]: 6.5 µM·h
- IC50 [10]: 7 nM
- inhibition (INH) (Cytochrome P450 2D6): Not Active
- Stability (Liver microsome [11]): Stable
- Stability (Liver microsome [12]): Stable
- bioavailability [17]: 9%
- clearance [18]: 1.5 mL/min/kg
- half-life [19]: 1.5 h
- Vd [20]: 0.18 L/kg

SMILES: COc1cnc2ccc([C@H](C)c3nnc4c(F)cc(-c5cc(C)no5)cn34)cc2c1
- Drug metabolism (Liver microsome [21]): metabolite_notdetected
- Drug metabolism [22]: metabolite_detected
- Drug metabolism (Liver microsome [23]): metabolite_detected
- IC50 [9]: 2 nM
- AUC(0-inf) [16]: 9 µM·h
- Drug metabolism [24]: metabolite_detected
- Drug metabolism (Liver microsome [25]): metabolite_detected
- IC50 [10]: 6 nM
- Drug metabolism [26]: metabolite_detected
- Drug metabolism [27]: metabolite_notdetected
- Drug metabolism (Liver microsome [28]): metabolite_detected
- bioavailability [17]: 42%
- Drug metabolism [29]: metabolite_detected
- Drug metabolism (Liver microsome [30]): metabolite_detected
- clearance [18]: 1.5 mL/min/kg
- half-life [19]: 2.5 h
- Drug metabolism (Liver microsome [31]): metabolite_notdetected
- Drug metabolism (Liver microsome [32]): metabolite_detected
- Drug metabolism (Liver microsome [33]): metabolite_detected
- Vd [20]: 0.18 L/kg
- Drug metabolism (Liver microsome [34]): metabolite_detected
- CL free (Liver microsome [35]): 233 mL/min/kg

SMILES: Cc1cc(-c2cc(F)c3nnc([C@@H](C)c4ccc5ncc(OCC(=O)O)cc5c4)n3c2)on1
- Drug metabolism (Liver microsome [1]): metabolite_detected
- Drug metabolism [2]: metabolite_detected
- Drug metabolism (Liver microsome [3]): metabolite_detected
- Drug metabolism (Liver microsome [4]): metabolite_detected
- Drug metabolism [5]: metabolite_detected
